According to ChEMBL document CHEMBL1154352, “Toll-like receptor 7 selective synthetic oligoribonucleotide agonists: synthesis and structure-activity relationship studies” (J Med Chem, 2009):
Active and inactive are the calls of the source. The calls are words filed in the database; no cut-off is given here.

Columns and labels:
[1] = system: Mus musculus; test: Immunomodulatory activity in wild-type C57BL/6 mouse assessed as induction of IL12 release at 10 mg/kg, sc after 2 hrs by ELISA; type: functional, organism-based; parameters: dose 10 mg/kg
Procedure, shortened: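 Female C57BL/6 wild-type mice, 5–8 weeks old, n=3; compounds given subcutaneously at 10 or 25 mg/kg. Retro-orbital blood at 2 h; serum cytokines by mouse Luminex multiplex or IL-12 ELISA.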

[2] = system: Mus musculus; test: Immunomodulatory activity in TLR9 knockout C57BL/6 mouse assessed as induction of IL12 release at 10 mg/kg, sc after 2 hrs by ELISA; type: functional, organism-based; parameters: dose 10 mg/kg
Procedure, shortened: (§1)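 Male 8-week-old TLR9-/-, TLR7-/- or MyD88-/- mice on C57BL/6 background, n=3; single subcutaneous 10 mg/kg dose. Blood collected 2 h later by retro-orbital bleeding; serum IL-12 by ELISA.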

[3] = system: Mus musculus; test: Immunomodulatory activity in TLR7 knockout C57BL/6 mouse assessed as induction of IL12 release at 10 mg/kg, sc after 2 hrs by ELISA; type: functional, organism-based; parameters: dose 10 mg/kg; procedure, shortened: as §1
[4] = target: T1, Toll-like receptor 7 (Homo sapiens) (UniProt Q9NYK1); test: Activation of human TLR7 expressed in HEK293XL assessed as induction of NF-kappaB activity by reporter gene assay
T1 sequence (whole entry): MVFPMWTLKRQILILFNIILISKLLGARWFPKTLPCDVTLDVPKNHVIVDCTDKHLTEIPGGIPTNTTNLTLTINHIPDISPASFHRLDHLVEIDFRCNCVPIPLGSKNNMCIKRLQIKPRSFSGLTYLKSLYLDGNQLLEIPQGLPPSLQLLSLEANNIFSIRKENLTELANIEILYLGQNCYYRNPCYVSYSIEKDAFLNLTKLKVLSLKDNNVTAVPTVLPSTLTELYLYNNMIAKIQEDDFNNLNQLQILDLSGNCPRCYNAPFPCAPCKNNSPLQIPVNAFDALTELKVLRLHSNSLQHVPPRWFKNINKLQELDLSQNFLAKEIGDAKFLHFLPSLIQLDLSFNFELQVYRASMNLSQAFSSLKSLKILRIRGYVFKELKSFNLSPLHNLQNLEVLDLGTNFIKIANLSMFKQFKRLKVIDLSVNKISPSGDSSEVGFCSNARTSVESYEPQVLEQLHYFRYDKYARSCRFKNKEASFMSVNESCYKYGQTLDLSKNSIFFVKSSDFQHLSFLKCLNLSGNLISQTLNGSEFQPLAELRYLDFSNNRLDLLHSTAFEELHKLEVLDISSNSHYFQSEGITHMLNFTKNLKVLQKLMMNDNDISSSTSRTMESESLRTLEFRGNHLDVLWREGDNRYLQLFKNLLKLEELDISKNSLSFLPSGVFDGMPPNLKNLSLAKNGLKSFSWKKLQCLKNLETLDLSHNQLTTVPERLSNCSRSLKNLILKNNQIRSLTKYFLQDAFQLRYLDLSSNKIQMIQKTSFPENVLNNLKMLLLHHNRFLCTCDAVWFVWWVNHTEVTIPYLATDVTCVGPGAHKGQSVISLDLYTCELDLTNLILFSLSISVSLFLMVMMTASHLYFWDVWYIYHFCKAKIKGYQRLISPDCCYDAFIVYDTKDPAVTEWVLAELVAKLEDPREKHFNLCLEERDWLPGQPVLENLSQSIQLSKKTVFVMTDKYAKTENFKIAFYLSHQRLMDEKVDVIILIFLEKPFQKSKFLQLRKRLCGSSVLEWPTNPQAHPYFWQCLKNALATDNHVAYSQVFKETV
Procedure, shortened: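 HEK293 cells stably expressing human TLR7 or TLR8, transiently transfected with SEAP reporter plasmid; medium replaced, SIMRA compounds added, 18 h incubation. Supernatant SEAP measured by QuantiBlue; expressed as fold increase in NF-κB activity over PBS control. Tabulated data at 50 μg/mL, representative of three independent experiments.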

SMILES	Activity [1]	Activity [2]	Activity [3]	Activity [4]
Nc1ccn([C@@H]2O[C@H](COP(=O)(S)O[C@H]3[C@@H](O)[C@H](n4cnc5c(N)ncnc54)O[C@@H]3CO)[C@@H](OP(=O)(S)OC[C@H]3O[C@@H](n4ccc(=O)[nH]c4=O)[C@H](O)[C@@H]3OP(=O)(S)OC[C@H]3O[C@@H](n4ccc5c(=O)[nH]c(N)nc54)[C@H](O)[C@@H]3OP(=O)(S)OC[C@H]3O[C@@H](n4ccc(N)nc4=O)[C@H](O)[C@@H]3OP(=O)(S)OC[C@H]3O[C@@H](n4ccc5c(=O)[nH]c(N)nc54)[C@H](O)[C@@H]3OP(=O)(S)OC[C@H]3O[C@@H](n4cnc5c(N)ncnc54)[C@H](O)[C@@H]3OP(=O)(S)OC[C@H]3O[C@@H](n4ccc5c(=O)[nH]c(N)nc54)[C@H](O)[C@@H]3OP(=O)(S)OC[C@H]3O[C@@H](n4ccc(N)nc4=O)[C@H](O)[C@@H]3OP(=O)(S)OC[C@H]3O[C@@H](n4ccc(=O)[nH]c4=O)[C@H](O)[C@@H]3OP(=O)(S)OC[C@H]3O[C@@H](n4ccc(=O)[nH]c4=O)[C@H](O)[C@@H]3OP(=O)(S)OCC(O)COP(=O)(S)O[C@H]3[C@@H](O)[C@H](n4ccc(=O)[nH]c4=O)O[C@@H]3COP(=O)(S)O[C@H]3[C@@H](O)[C@H](n4ccc(=O)[nH]c4=O)O[C@@H]3COP(=O)(S)O[C@H]3[C@@H](O)[C@H](n4ccc(N)nc4=O)O[C@@H]3COP(=O)(S)O[C@H]3[C@@H](O)[C@H](n4ccc5c(=O)[nH]c(N)nc54)O[C@@H]3COP(=O)(S)O[C@H]3[C@@H](O)[C@H](n4cnc5c(N)ncnc54)O[C@@H]3COP(=O)(S)O[C@H]3[C@@H](O)[C@H](n4ccc5c(=O)[nH]c(N)nc54)O[C@@H]3COP(=O)(S)O[C@H]3[C@@H](O)[C@H](n4ccc(N)nc4=O)O[C@@H]3COP(=O)(S)O[C@H]3[C@@H](O)[C@H](n4ccc5c(=O)[nH]c(N)nc54)O[C@@H]3COP(=O)(S)O[C@H]3[C@@H](O)[C@H](n4ccc(=O)[nH]c4=O)O[C@@H]3COP(=O)(S)O[C@H]3[C@@H](O)[C@H](n4ccc(N)nc4=O)O[C@@H]3COP(=O)(S)O[C@H]3[C@@H](O)[C@H](n4cnc5c(N)ncnc54)O[C@@H]3CO)[C@H]2O)c(=O)n1 (stereo not given in full)	Active	Active	inactive	–
Nc1ccn([C@@H]2O[C@H](COP(=O)(S)O[C@H]3[C@@H](O)[C@H](n4cnc5c(N)ncnc54)O[C@@H]3CO)[C@@H](OP(=O)(S)OC[C@H]3O[C@@H](n4ccc(=O)[nH]c4=O)[C@H](O)[C@@H]3OP(=O)(S)OC[C@H]3O[C@@H](n4ccc(=O)[nH]c4=O)[C@H](O)[C@@H]3OP(=O)(S)OC[C@H]3O[C@@H](n4ccc5c(=O)[nH]c(N)nc54)[C@H](O)[C@@H]3OP(=O)(S)OC[C@H]3O[C@@H](n4cnc5c(N)ncnc54)[C@H](O)[C@@H]3OP(=O)(S)OC[C@H]3O[C@@H](n4cnc5c(N)ncnc54)[C@H](O)[C@@H]3OP(=O)(S)OC[C@H]3O[C@@H](n4ccc5c(=O)[nH]c(N)nc54)[C@H](O)[C@@H]3OP(=O)(S)OC[C@H]3O[C@@H](n4ccc(N)nc4=O)[C@H](O)[C@@H]3OP(=O)(S)OC[C@H]3O[C@@H](n4ccc(=O)[nH]c4=O)[C@H](O)[C@@H]3OP(=O)(S)OC[C@H]3O[C@@H](n4ccc(=O)[nH]c4=O)[C@H](O)[C@@H]3OP(=O)(S)OCC(O)COP(=O)(S)O[C@H]3[C@@H](O)[C@H](n4ccc(=O)[nH]c4=O)O[C@@H]3COP(=O)(S)O[C@H]3[C@@H](O)[C@H](n4ccc(=O)[nH]c4=O)O[C@@H]3COP(=O)(S)O[C@H]3[C@@H](O)[C@H](n4ccc(N)nc4=O)O[C@@H]3COP(=O)(S)O[C@H]3[C@@H](O)[C@H](n4ccc5c(=O)[nH]c(N)nc54)O[C@@H]3COP(=O)(S)O[C@H]3[C@@H](O)[C@H](n4cnc5c(N)ncnc54)O[C@@H]3COP(=O)(S)O[C@H]3[C@@H](O)[C@H](n4cnc5c(N)ncnc54)O[C@@H]3COP(=O)(S)O[C@H]3[C@@H](O)[C@H](n4ccc5c(=O)[nH]c(N)nc54)O[C@@H]3COP(=O)(S)O[C@H]3[C@@H](O)[C@H](n4ccc(=O)[nH]c4=O)O[C@@H]3COP(=O)(S)O[C@H]3[C@@H](O)[C@H](n4ccc(=O)[nH]c4=O)O[C@@H]3COP(=O)(S)O[C@H]3[C@@H](O)[C@H](n4ccc(N)nc4=O)O[C@@H]3COP(=O)(S)O[C@H]3[C@@H](O)[C@H](n4cnc5c(N)ncnc54)O[C@@H]3CO)[C@H]2O)c(=O)n1 (stereo not given in full)	–	–	–	Active
Nc1ccn([C@@H]2O[C@H](COP(=O)(S)O[C@H]3[C@@H](O)[C@H](n4cnc5c(N)ncnc54)O[C@@H]3CO)[C@@H](OP(=O)(S)OC[C@H]3O[C@@H](n4ccc(=O)[nH]c4=O)[C@H](O)[C@@H]3OP(=O)(S)OC[C@H]3O[C@@H](n4ccc(=O)[nH]c4=O)[C@H](O)[C@@H]3OP(=O)(S)OC[C@H]3O[C@@H](n4ccc5c(=O)[nH]c(N)nc54)[C@H](O)[C@@H]3OP(=O)(S)OC[C@H]3O[C@@H](n4cnc5c(N)ncnc54)[C@H](O)[C@@H]3OP(=O)(S)OC[C@H]3O[C@@H](n4ccc(N)nc4=O)[C@H](O)[C@@H]3OP(=O)(S)OC[C@H]3O[C@@H](n4ccc5c(=O)[nH]c(N)nc54)[C@H](O)[C@@H]3OP(=O)(S)OC[C@H]3O[C@@H](n4cnc5c(N)ncnc54)[C@H](O)[C@@H]3OP(=O)(S)OC[C@H]3O[C@@H](n4ccc(=O)[nH]c4=O)[C@H](O)[C@@H]3OP(=O)(S)OC[C@H]3O[C@@H](n4ccc(=O)[nH]c4=O)[C@H](O)[C@@H]3OP(=O)(S)OCC(O)COP(=O)(S)O[C@H]3[C@@H](O)[C@H](n4ccc(=O)[nH]c4=O)O[C@@H]3COP(=O)(S)O[C@H]3[C@@H](O)[C@H](n4ccc(=O)[nH]c4=O)O[C@@H]3COP(=O)(S)O[C@H]3[C@@H](O)[C@H](n4cnc5c(N)ncnc54)O[C@@H]3COP(=O)(S)O[C@H]3[C@@H](O)[C@H](n4ccc5c(=O)[nH]c(N)nc54)O[C@@H]3COP(=O)(S)O[C@H]3[C@@H](O)[C@H](n4ccc(N)nc4=O)O[C@@H]3COP(=O)(S)O[C@H]3[C@@H](O)[C@H](n4cnc5c(N)ncnc54)O[C@@H]3COP(=O)(S)O[C@H]3[C@@H](O)[C@H](n4ccc5c(=O)[nH]c(N)nc54)O[C@@H]3COP(=O)(S)O[C@H]3[C@@H](O)[C@H](n4ccc(=O)[nH]c4=O)O[C@@H]3COP(=O)(S)O[C@H]3[C@@H](O)[C@H](n4ccc(=O)[nH]c4=O)O[C@@H]3COP(=O)(S)O[C@H]3[C@@H](O)[C@H](n4ccc(N)nc4=O)O[C@@H]3COP(=O)(S)O[C@H]3[C@@H](O)[C@H](n4cnc5c(N)ncnc54)O[C@@H]3CO)[C@H]2O)c(=O)n1 (stereo not given in full)	–	–	–	Active
